The source made the active and inactive calls. No cut-off for these calls is given here.
What was measured:
HepG2 [1] = assay: Induction of ARE in human HepG2 cells by luciferase assay; format: functional, cell-based
How it was run: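 Stably transfected HepG2 cells carrying an ARE-luciferase reporter. EC50 is the concentration giving activation halfway between the DMSO-control baseline and the maximum response at 20 µg/mL.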

[2] = biological target: T1, Prostaglandin G/H synthase 2 (Homo sapiens, UniProt P35354); assay: (§1) Inhibition of COX2
T1 sequence (P35354 whole entry): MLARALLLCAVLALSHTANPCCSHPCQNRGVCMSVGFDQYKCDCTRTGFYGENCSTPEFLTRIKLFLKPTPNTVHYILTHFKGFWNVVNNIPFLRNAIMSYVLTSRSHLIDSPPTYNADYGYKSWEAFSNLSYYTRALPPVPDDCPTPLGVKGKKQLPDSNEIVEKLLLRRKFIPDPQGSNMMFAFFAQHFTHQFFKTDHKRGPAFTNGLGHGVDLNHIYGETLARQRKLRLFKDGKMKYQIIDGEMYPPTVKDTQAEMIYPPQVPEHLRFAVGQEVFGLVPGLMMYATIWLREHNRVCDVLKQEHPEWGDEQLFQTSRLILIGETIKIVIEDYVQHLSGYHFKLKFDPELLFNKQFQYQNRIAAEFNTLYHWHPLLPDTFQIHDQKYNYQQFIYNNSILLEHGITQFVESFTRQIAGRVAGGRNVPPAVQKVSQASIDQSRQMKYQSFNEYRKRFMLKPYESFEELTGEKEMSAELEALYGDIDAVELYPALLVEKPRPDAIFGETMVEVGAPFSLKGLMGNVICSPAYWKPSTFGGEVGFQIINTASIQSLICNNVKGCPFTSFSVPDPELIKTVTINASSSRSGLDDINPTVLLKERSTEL
How it was run: (§2)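 COX-1 and COX-2 activity read out as PGE2 production. Indomethacin served as the positive control.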

[3] = biological target: Prostaglandin G/H synthase 1 (Homo sapiens) (UniProt P23219); assay: Inhibition of COX1; how it was run: as §2
Sequence of Prostaglandin G/H synthase 1 (Homo sapiens) (P23219 whole entry): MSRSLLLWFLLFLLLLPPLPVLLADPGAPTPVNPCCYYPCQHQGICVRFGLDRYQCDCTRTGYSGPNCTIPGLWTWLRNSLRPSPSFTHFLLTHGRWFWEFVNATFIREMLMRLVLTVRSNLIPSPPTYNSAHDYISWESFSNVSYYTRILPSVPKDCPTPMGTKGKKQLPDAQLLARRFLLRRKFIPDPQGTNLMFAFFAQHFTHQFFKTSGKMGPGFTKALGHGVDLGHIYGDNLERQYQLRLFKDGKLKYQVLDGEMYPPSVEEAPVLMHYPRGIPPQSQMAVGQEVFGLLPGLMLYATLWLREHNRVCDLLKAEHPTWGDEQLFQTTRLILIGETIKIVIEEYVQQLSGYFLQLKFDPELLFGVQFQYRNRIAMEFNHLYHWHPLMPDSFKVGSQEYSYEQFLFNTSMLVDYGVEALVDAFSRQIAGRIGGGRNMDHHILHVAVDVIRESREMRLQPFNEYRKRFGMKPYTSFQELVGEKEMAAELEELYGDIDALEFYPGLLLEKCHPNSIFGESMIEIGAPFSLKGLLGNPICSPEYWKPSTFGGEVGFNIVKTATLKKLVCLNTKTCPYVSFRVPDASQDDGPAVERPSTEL

HepG2 [4] = assay: Inhibition of TPA-induced NF-kappaB activation in human HepG2 cells by luciferase assay; format: functional, cell-based
How it was run: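 NFκB-luciferase reporter construct activated with TPA (phorbol ester). IC50 is the concentration that reduces TPA-activated NFκB luciferase activity by 50%.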

HepG2 [5] = assay: Cytotoxicity against human HepG2 cells; format: cell-based
[6] = biological target: T2, Prostaglandin G/H synthase 2 (Homo sapiens) (UniProt P35354); assay: as §1; how it was run: as §2
T2 sequence (whole entry): T1 sequence (P35354 whole entry)

Row | SMILES | EC50 (HepG2 [1]) [µM] | IC50 [2] [µM] | Activity [3] | IC50 (HepG2 [4]) [µM] | Activity (HepG2 [5]) | Activity [6]
1 | O=c1cc(-c2ccc(Br)cc2)oc2ccccc12 | 30 | – | – | – | – | –
2 | CCCCCCCCCCCCCCCCCC(=O)O[C@H]1C[C@@H](O)[C@]2(C)[C@H]3CC[C@@H]4[C@@H]([C@@](C)(O)C/C=C/C(C)(C)OO)CC[C@@]4(C)[C@]3(C)CC[C@H]2C1(C)C [BRUGUIERIN C] | 15.7 | – | inactive | – | Non-toxic | inactive
3 | C[S+]([O-])CCCCN=C=S (stereo unspecified) [SULFORAPHANE] | 4 | – | – | – | – | –

Further lines, with some results ahead:

Row | EC50 (HepG2 [1]) [µM] | IC50 [2] [µM] | Activity [3] | IC50 (HepG2 [4]) [µM] | SMILES | Activity (HepG2 [5]) | Activity [6]
4 | 8 | – | – | – | O=c1cc(-c2ccccc2)oc2ccc3ccccc3c12 [BETA-NAPHTHOFLAVONE] | – | –
5 | 7.8 | 0.37 | inactive | 1.4 | CCCCCCCCCCCCCCCCCC(=O)O[C@H]1C[C@@H](O)[C@]2(C)[C@H]3CC[C@@H]4[C@@H]([C@@](C)(O)CCC=C(C)C)CC[C@@]4(C)[C@]3(C)CC[C@H]2C1(C)C [BRUGUIERIN A] | Non-toxic | –
6 | 9.4 | – | inactive | – | CCCCCCCCCCCCCCCCCC(=O)O[C@H]1CC[C@]2(C)[C@H]3[C@H](O)C[C@@H]4[C@@H]([C@@](C)(O)CCC=C(C)C)CC[C@@]4(C)[C@]3(C)CC[C@H]2C1(C)C [BRUGUIERIN B] | Non-toxic | inactive

Source: ChEMBL document CHEMBL1157298, “Bioactive dammarane triterpenes from the mangrove plant Bruguiera gymnorrhiza” (J Nat Prod, 2006)
